Tests used:
Thyroid gland [1] = assay: Biodistribution in 9L cells bearing Fischer 344 rat thyroid at 15 to 30 uCi, iv after 120 mins; format: ADME, organism-based; conditions: in vivo, 2 h
In short: (§1)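 Male Fischer 344 rats (125–175 g) bearing intracranial 9L gliosarcoma implants; radioiodinated tracer (123I for S, 131I for R) purified in saline, given intravenously. Tissues harvested at 30, 60 or 120 min, radioactivity expressed as %ID/g (thyroid per organ). Groups: S study 5 rats per time; R study 5 at 30 min, 4 at 60 and 120 min.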

Pancreas [2] = assay: Biodistribution in 9L cells bearing Fischer 344 rat pancreas at 15 to 30 uCi, iv after 60 mins; format: ADME, organism-based; conditions: in vivo, 1 h; in short: as §1
Lung [3] = assay: Biodistribution in 9L cells bearing Fischer 344 rat lung at 15 to 30 uCi, iv after 120 mins; format: ADME, organism-based; conditions: in vivo, 2 h; in short: as §1
Rattus norvegicus [4] = assay: Biodistribution in 9L cells bearing Fischer 344 rat tumor at 15 to 30 uCi, iv after 120 mins; format: ADME, organism-based, Neoplasm; conditions: in vivo, 2 h; in short: as §1
9L [5] = assay: Drug uptake per 10^6 cells in rat 9L cells after 30 mins; format: ADME, cell-based; conditions: 0.5 h
In short: (§2)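 Cultured rat 9L gliosarcoma cells incubated 30 min with 131I-labelled tracer, with or without A-type inhibitor N-MeAIB or L-type inhibitor BCH. Uptake expressed as percent of initial dose per 1 × 10^6 cells, normalized for dose and cell number. Inhibition compared to control by one-way ANOVA; SD shown.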

Pancreas [6] = assay: Biodistribution in 9L cells bearing Fischer 344 rat pancreas at 15 to 30 uCi, iv after 120 mins; format: ADME, organism-based; conditions: in vivo, 2 h; in short: as §1
Liver [7] = assay: Biodistribution in 9L cells bearing Fischer 344 rat liver at 15 to 30 uCi, iv after 30 mins; format: ADME, organism-based; conditions: in vivo, 0.5 h; in short: as §1
Thyroid gland [8] = assay: Biodistribution in 9L cells bearing Fischer 344 rat thyroid at 15 to 30 uCi, iv after 30 mins; format: ADME, organism-based; conditions: in vivo, 0.5 h; in short: as §1
Spleen [9] = assay: Biodistribution in 9L cells bearing Fischer 344 rat spleen at 15 to 30 uCi, iv after 30 mins; format: ADME, organism-based; conditions: in vivo, 0.5 h; in short: as §1
Blood [10] = assay: Biodistribution in 9L cells bearing Fischer 344 rat blood at 15 to 30 uCi, iv after 120 mins; format: ADME, organism-based; conditions: in vivo, 2 h; in short: as §1
Testes [11] = assay: Biodistribution in 9L cells bearing Fischer 344 rat testes at 15 to 30 uCi, iv after 30 mins; format: ADME, organism-based, Testis; conditions: in vivo, 0.5 h; in short: as §1
Pancreas [12] = assay: Biodistribution in 9L cells bearing Fischer 344 rat pancreas at 15 to 30 uCi, iv after 30 mins; format: ADME, organism-based; conditions: in vivo, 0.5 h; in short: as §1
Bone [13] = assay: Biodistribution in 9L cells bearing Fischer 344 rat bone at 15 to 30 uCi, iv after 120 mins; format: ADME, organism-based, Bone element; conditions: in vivo, 2 h; in short: as §1
Nucleic Acid [14] = assay: Ratio of drug level in tumor to brain in 9L cells bearing Fischer 344 rat at 15 to 30 uCi, iv after 60 mins; format: ADME, organism-based; conditions: in vivo, 1 h
In short: (§3)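 Intracranial 9L gliosarcoma in male Fischer 344 rats (125–175 g). The 123I-labelled (S) or 131I-labelled (R) tracer was given iv in saline. Tumor and normal brain %ID/g were measured at 30, 60 or 120 min, and the ratio was taken from these. Groups were 5 per time for S, and 5/4/4 for R.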

Liver [15] = assay: Biodistribution in 9L cells bearing Fischer 344 rat liver at 15 to 30 uCi, iv after 60 mins; format: ADME, organism-based; conditions: in vivo, 1 h; in short: as §1
Heart [16] = assay: Biodistribution in 9L cells bearing Fischer 344 rat heart at 15 to 30 uCi, iv after 120 mins; format: ADME, organism-based; conditions: in vivo, 2 h; in short: as §1
Blood [17] = assay: Biodistribution in 9L cells bearing Fischer 344 rat blood at 15 to 30 uCi, iv after 60 mins; format: ADME, organism-based; conditions: in vivo, 1 h; in short: as §1
Kidney [18] = assay: Biodistribution in 9L cells bearing Fischer 344 rat kidney at 15 to 30 uCi, iv after 120 mins; format: ADME, organism-based; conditions: in vivo, 2 h; in short: as §1
Kidney [19] = assay: Biodistribution in 9L cells bearing Fischer 344 rat kidney at 15 to 30 uCi, iv after 60 mins; format: ADME, organism-based; conditions: in vivo, 1 h; in short: as §1
Brain [20] = assay: Biodistribution in 9L cells bearing Fischer 344 rat brain at 15 to 30 uCi, iv after 120 mins; format: ADME, organism-based; conditions: in vivo, 2 h; in short: as §1
Bone [21] = assay: Biodistribution in 9L cells bearing Fischer 344 rat bone at 15 to 30 uCi, iv after 30 mins; format: ADME, organism-based, Bone element; conditions: in vivo, 0.5 h; in short: as §1
Rattus norvegicus [22] = assay: Biodistribution in 9L cells bearing Fischer 344 rat tumor at 15 to 30 uCi, iv after 30 mins; format: ADME, organism-based, Neoplasm; conditions: in vivo, 0.5 h; in short: as §1
Muscle tissue [23] = assay: Biodistribution in 9L cells bearing Fischer 344 rat muscle at 15 to 30 uCi, iv after 60 mins; format: ADME, organism-based; conditions: in vivo, 1 h; in short: as §1
Spleen [24] = assay: Biodistribution in 9L cells bearing Fischer 344 rat spleen at 15 to 30 uCi, iv after 60 mins; format: ADME, organism-based; conditions: in vivo, 1 h; in short: as §1
Bone [25] = assay: Biodistribution in 9L cells bearing Fischer 344 rat bone at 15 to 30 uCi, iv after 60 mins; format: ADME, organism-based, Bone element; conditions: in vivo, 1 h; in short: as §1
Spleen [26] = assay: Biodistribution in 9L cells bearing Fischer 344 rat spleen at 15 to 30 uCi, iv after 120 mins; format: ADME, organism-based; conditions: in vivo, 2 h; in short: as §1
Heart [27] = assay: Biodistribution in 9L cells bearing Fischer 344 rat heart at 15 to 30 uCi, iv after 30 mins; format: ADME, organism-based; conditions: in vivo, 0.5 h; in short: as §1
Rattus norvegicus [28] = assay: Biodistribution in 9L cells bearing Fischer 344 rat tumor at 15 to 30 uCi, iv after 60 mins; format: ADME, organism-based, Neoplasm; conditions: in vivo, 1 h; in short: as §1
Brain [29] = assay: Biodistribution in 9L cells bearing Fischer 344 rat brain at 15 to 30 uCi, iv after 30 mins; format: ADME, organism-based; conditions: in vivo, 0.5 h; in short: as §1
Liver [30] = assay: Biodistribution in 9L cells bearing Fischer 344 rat liver at 15 to 30 uCi, iv after 120 mins; format: ADME, organism-based; conditions: in vivo, 2 h; in short: as §1
Heart [31] = assay: Biodistribution in 9L cells bearing Fischer 344 rat heart at 15 to 30 uCi, iv after 60 mins; format: ADME, organism-based; conditions: in vivo, 1 h; in short: as §1
Muscle tissue [32] = assay: Biodistribution in 9L cells bearing Fischer 344 rat muscle at 15 to 30 uCi, iv after 30 mins; format: ADME, organism-based; conditions: in vivo, 0.5 h; in short: as §1
9L [33] = assay: Drug uptake per 10^6 cells in rat 9L cells after 30 mins assessed as uptake inhibition in presence of N-methyl-alpha-aminoisobutyric acid relative to control; format: ADME, cell-based; design: scale not given: the % may be the effect or the level left; conditions: 0.5 h; in short: as §2
Kidney [34] = assay: Biodistribution in 9L cells bearing Fischer 344 rat kidney at 15 to 30 uCi, iv after 30 mins; format: ADME, organism-based; conditions: in vivo, 0.5 h; in short: as §1
Thyroid gland [35] = assay: Biodistribution in 9L cells bearing Fischer 344 rat thyroid at 15 to 30 uCi, iv after 60 mins; format: ADME, organism-based; conditions: in vivo, 1 h; in short: as §1
Nucleic Acid [36] = assay: Ratio of drug level in tumor to brain in 9L cells bearing Fischer 344 rat at 15 to 30 uCi, iv after 30 mins; format: ADME, organism-based; conditions: in vivo, 0.5 h; in short: as §3
Muscle tissue [37] = assay: Biodistribution in 9L cells bearing Fischer 344 rat muscle at 15 to 30 uCi, iv after 120 mins; format: ADME, organism-based; conditions: in vivo, 2 h; in short: as §1
Brain [38] = assay: Biodistribution in 9L cells bearing Fischer 344 rat brain at 15 to 30 uCi, iv after 60 mins; format: ADME, organism-based; conditions: in vivo, 1 h; in short: as §1
Lung [39] = assay: Biodistribution in 9L cells bearing Fischer 344 rat lung at 15 to 30 uCi, iv after 30 mins; format: ADME, organism-based; conditions: in vivo, 0.5 h; in short: as §1
Blood [40] = assay: Biodistribution in 9L cells bearing Fischer 344 rat blood at 15 to 30 uCi, iv after 30 mins; format: ADME, organism-based; conditions: in vivo, 0.5 h; in short: as §1
Testes [41] = assay: Biodistribution in 9L cells bearing Fischer 344 rat testes at 15 to 30 uCi, iv after 120 mins; format: ADME, organism-based, Testis; conditions: in vivo, 2 h; in short: as §1
Nucleic Acid [42] = assay: Ratio of drug level in tumor to brain in 9L cells bearing Fischer 344 rat at 15 to 30 uCi, iv after 120 mins; format: ADME, organism-based; conditions: in vivo, 2 h; in short: as §3
Lung [43] = assay: Biodistribution in 9L cells bearing Fischer 344 rat lung at 15 to 30 uCi, iv after 60 mins; format: ADME, organism-based; conditions: in vivo, 1 h; in short: as §1
Testes [44] = assay: Biodistribution in 9L cells bearing Fischer 344 rat testes at 15 to 30 uCi, iv after 60 mins; format: ADME, organism-based, Testis; conditions: in vivo, 1 h; in short: as §1

- Drug uptake (Thyroid gland [1]): 0.18 %ID/organ
- Drug uptake (Pancreas [2]): 10.7 % ID/g
- Drug uptake (Lung [3]): 0.98 % ID/g
- Drug uptake (Rattus norvegicus [4]): 6.84 % ID/g
- Drug uptake (9L [5]): 0.35 %ID
- Drug uptake (Pancreas [6]): 7.7 % ID/g
- Drug uptake (Liver [7]): 1.62 % ID/g
- Drug uptake (Thyroid gland [8]): 0.16 %ID/organ
- Drug uptake (Spleen [9]): 1.54 % ID/g
- Drug uptake (Blood [10]): 1.03 % ID/g
- Drug uptake (Testes [11]): 0.49 % ID/g
- Drug uptake (Pancreas [12]): 11.9 % ID/g
- Drug uptake (Bone [13]): 0.64 % ID/g
- Ratio (Nucleic Acid [14]): 75
- Drug uptake (Liver [15]): 1.62 % ID/g
- Drug uptake (Heart [16]): 1.2 % ID/g
- Drug uptake (Blood [17]): 1.22 % ID/g
- Drug uptake (Kidney [18]): 18.4 % ID/g
- Drug uptake (Kidney [19]): 22.9 % ID/g
- Drug uptake (Brain [20]): 0.096 % ID/g
- Drug uptake (Bone [21]): 0.51 % ID/g
- Drug uptake (Rattus norvegicus [22]): 4.7 % ID/g
- Drug uptake (Muscle tissue [23]): 1.7 % ID/g
- Drug uptake (Spleen [24]): 1.73 % ID/g
- Drug uptake (Bone [25]): 0.74 % ID/g
- Drug uptake (Spleen [26]): 1.08 % ID/g
- Drug uptake (Heart [27]): 1.31 % ID/g
- Drug uptake (Rattus norvegicus [28]): 6.81 % ID/g
- Drug uptake (Brain [29]): 0.058 % ID/g
- Drug uptake (Liver [30]): 1.27 % ID/g
- Drug uptake (Heart [31]): 1.4 % ID/g
- Drug uptake (Muscle tissue [32]): 1.35 % ID/g
- Activity (9L [33]): 85%
- Drug uptake (Kidney [34]): 24 % ID/g
- Drug uptake (Thyroid gland [35]): 0.24 %ID/organ
- Ratio (Nucleic Acid [36]): 81
- Drug uptake (Muscle tissue [37]): 1.26 % ID/g
- Drug uptake (Brain [38]): 0.091 % ID/g
- Drug uptake (Lung [39]): 1.24 % ID/g
- Drug uptake (Blood [40]): 1.33 % ID/g
- Drug uptake (Testes [41]): 0.64 % ID/g
- Ratio (Nucleic Acid [42]): 71
- Drug uptake (Lung [43]): 1.41 % ID/g
- Drug uptake (Testes [44]): 0.58 % ID/g
Structure (SMILES): C[C@](N)(/C=C/[123I])C(=O)O

Source: ChEMBL document CHEMBL1138353, “Facile stereospecific synthesis and biological evaluation of (S)- and (R)-2-amino-2-methyl-4-[123I]iodo-3-(E)-butenoic acid for brain tumor imaging with single photon emission computerized tomography” (J Med Chem, 2007)
